ChEMBL document CHEMBL3421560, “Search for factors affecting antibacterial activity and toxicity of 1,2,4-triazole-ciprofloxacin hybrids” (Eur J Med Chem, 2015)
Converted amounts (≈) assume the structure as drawn.

Key:
[1] = system: Staphylococcus epidermidis; assay: Antimicrobial activity against Staphylococcus epidermidis ATCC 12228 after 18 hrs by broth microdilution method; format: functional; conditions: ATCC 12228, 18 h
[2] = system: Proteus mirabilis; assay: Antimicrobial activity against Proteus mirabilis ATCC 12453 after 18 hrs by broth microdilution method; format: functional; conditions: ATCC 12453, 18 h
[3] = system: Staphylococcus aureus; assay: Ratio of MBC for methicillin-susceptible Staphylococcus aureus ATCC 25923 to MIC for methicillin-susceptible Staphylococcus aureus ATCC 25923; format: functional
Outline: (§1)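 MBC taken as lowest concentration giving >99.9% CFU reduction of the initial inoculum; value is MBC divided by MIC for the same strain.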

[4] = system: Bacillus subtilis; assay: Antimicrobial activity against Bacillus subtilis […] after 18 hrs by broth microdilution method; format: functional
[5] = system: Klebsiella pneumoniae; assay: Antimicrobial activity against Klebsiella pneumoniae ATCC 13883 after 18 hrs by broth microdilution method; format: functional; conditions: ATCC 13883, 18 h
[6] = system: Staphylococcus aureus; assay: Antimicrobial activity against methicillin-susceptible Staphylococcus aureus ATCC 6538 after 18 hrs by broth microdilution method; format: functional; conditions: ATCC 6538, 18 h
[7] = system: Staphylococcus aureus; assay: Antimicrobial activity against Staphylococcus aureus Microbank 14001 after 18 hrs by broth microdilution method; format: functional; conditions: Microbank 14001, 18 h
[8] = system: Staphylococcus aureus; assay: Antimicrobial activity against methicillin-susceptible Staphylococcus aureus ATCC 25923 after 18 hrs by broth microdilution method; format: functional; conditions: ATCC 25923, 18 h
[9] = system: Bacillus cereus; assay: Antimicrobial activity against Bacillus cereus ATCC 10876 after 18 hrs by broth microdilution method; format: functional; conditions: ATCC 10876, 18 h
[10] = system: Micrococcus luteus; assay: Antimicrobial activity against Micrococcus luteus ATCC 10240 after 18 hrs by broth microdilution method; format: functional; conditions: ATCC 10240, 18 h
[11] = system: Escherichia coli; assay: Antimicrobial activity against Escherichia coli ATCC 25922 after 18 hrs by broth microdilution method; format: functional; conditions: ATCC 25922, 18 h
[12] = system: Pseudomonas aeruginosa; assay: Antimicrobial activity against Pseudomonas aeruginosa ATCC 9027 after 18 hrs by broth microdilution method; format: functional; conditions: ATCC 9027, 18 h
[13] = system: Staphylococcus aureus; assay: Ratio of MBC for methicillin-susceptible Staphylococcus aureus ATCC 6538 to MIC for methicillin-susceptible Staphylococcus aureus ATCC 6538; format: functional; outline: as §1
[14] = system: Staphylococcus aureus; assay: Ratio of MBC for Staphylococcus aureus Microbank 14001 to MIC for Staphylococcus aureus Microbank 14001; format: functional; outline: as §1
[15] = system: HEK293; assay: Cytotoxicity against HEK293 cells after 72 hrs by MTT assay; format: cell-based; conditions: Homo sapiens, HEK293, 48 h; in the assay text read “48 hrs” for “72 hrs”
Outline: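 HEK-293 (ATCC CRL-1573) in MEM with 10% FBS plus penicillin/streptomycin, seeded 3 x 10^5 cells/well, 24 h at 37 °C, 5% CO2. Treated with compounds diluted from 50 mg/mL DMSO stock into medium with 2% FBS for 48 h. Viability by MTT formazan readout; EC50 relative to control cells, mean ± SD of three independent experiments.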

Structure (SMILES)	MIC [1] [µM]	MIC [2] [µM]	Ratio [3]	MIC [4] [µM]	MIC [5] [µM]	MIC [6] [µM]	MIC [7] [µM]	MIC [8] [µM]	MIC [9] [µM]	MIC [10] [µM]	MIC [11] [µM]	MIC [12] [µM]	Ratio [13]	Ratio [14]	EC50 [15] [µM]
O=C(O)c1cn(C2CC2)c2cc(N3CCN(Cn4nc(-c5cccc(O)c5)n(-c5ccc(F)cc5)c4=S)CC3)c(F)cc2c1=O	0.19 (≈ 0.12 µg/mL)	0.024 (≈ 0.0151 µg/mL)	<=4	0.095 (≈ 0.0599 µg/mL)	0.048 (≈ 0.0303 µg/mL)	0.38 (≈ 0.24 µg/mL)	0.38 (≈ 0.24 µg/mL)	0.76 (≈ 0.479 µg/mL)	0.19 (≈ 0.12 µg/mL)	1.55 (≈ 0.978 µg/mL)	0.012 (≈ 0.00757 µg/mL)	0.38 (≈ 0.24 µg/mL)	<=4	<=4	–
O=C(O)c1cn(C2CC2)c2cc(N3CCN(Cn4nc(-c5cccc(O)c5)n(-c5ccc(Cl)cc5)c4=S)CC3)c(F)cc2c1=O	0.093 (≈ 0.0602 µg/mL)	0.024 (≈ 0.0155 µg/mL)	<=4	0.093 (≈ 0.0602 µg/mL)	0.046 (≈ 0.0298 µg/mL)	0.37 (≈ 0.239 µg/mL)	0.37 (≈ 0.239 µg/mL)	0.76 (≈ 0.492 µg/mL)	0.18 (≈ 0.116 µg/mL)	1.51 (≈ 0.977 µg/mL)	0.012 (≈ 0.00777 µg/mL)	0.37 (≈ 0.239 µg/mL)	<=4	<=4	–
O=C(O)c1cn(C2CC2)c2cc(N3CCN(Cn4nc(-c5cccc(O)c5)n(Cc5ccc(Cl)cc5)c4=S)CC3)c(F)cc2c1=O	0.18 (≈ 0.119 µg/mL)	0.023 (≈ 0.0152 µg/mL)	<=4	0.18 (≈ 0.119 µg/mL)	0.18 (≈ 0.119 µg/mL)	1.48 (≈ 0.979 µg/mL)	1.48 (≈ 0.979 µg/mL)	1.48 (≈ 0.979 µg/mL)	0.18 (≈ 0.119 µg/mL)	2.95 (≈ 1.95 µg/mL)	0.023 (≈ 0.0152 µg/mL)	0.36 (≈ 0.238 µg/mL)	<=4	<=4	–
COc1ccc(-n2c(-c3cccc(O)c3)nn(CN3CCN(c4cc5c(cc4F)c(=O)c(C(=O)O)cn5C4CC4)CC3)c2=S)cc1	0.19 (≈ 0.122 µg/mL)	0.047 (≈ 0.0302 µg/mL)	<=4	0.37 (≈ 0.238 µg/mL)	0.093 (≈ 0.0598 µg/mL)	0.37 (≈ 0.238 µg/mL)	0.093 (≈ 0.0598 µg/mL)	0.74 (≈ 0.476 µg/mL)	0.19 (≈ 0.122 µg/mL)	1.52 (≈ 0.977 µg/mL)	0.006 (≈ 0.00386 µg/mL)	0.19 (≈ 0.122 µg/mL)	<=4	<=4	114
O=C(O)c1cn(C2CC2)c2cc(N3CCN(Cn4nc(-c5ccc(O)cc5)n(-c5ccccc5)c4=S)CC3)c(F)cc2c1=O	0.098 (≈ 0.06 µg/mL)	0.049 (≈ 0.03 µg/mL)	<=4	0.024 (≈ 0.0147 µg/mL)	0.049 (≈ 0.03 µg/mL)	0.39 (≈ 0.239 µg/mL)	0.39 (≈ 0.239 µg/mL)	1.6 (≈ 0.98 µg/mL)	0.098 (≈ 0.06 µg/mL)	1.6 (≈ 0.98 µg/mL)	0.024 (≈ 0.0147 µg/mL)	0.2 (≈ 0.123 µg/mL)	<=4	<=4	–
O=C(O)c1cn(C2CC2)c2cc(N3CCN(Cn4nc(-c5ccc(O)cc5)n(Cc5ccccc5)c4=S)CC3)c(F)cc2c1=O	0.19 (≈ 0.119 µg/mL)	0.024 (≈ 0.015 µg/mL)	<=4	0.78 (≈ 0.489 µg/mL)	0.19 (≈ 0.119 µg/mL)	1.56 (≈ 0.978 µg/mL)	1.56 (≈ 0.978 µg/mL)	3.11 (≈ 1.95 µg/mL)	0.19 (≈ 0.119 µg/mL)	6.24 (≈ 3.91 µg/mL)	0.048 (≈ 0.0301 µg/mL)	0.38 (≈ 0.238 µg/mL)	<=4	<=4	–
O=C(O)c1cn(C2CC2)c2cc(N3CCN(Cn4nc(-c5ccc(O)cc5)n(-c5ccc(Cl)cc5)c4=S)CC3)c(F)cc2c1=O	0.18 (≈ 0.116 µg/mL)	0.012 (≈ 0.00777 µg/mL)	<=4	0.046 (≈ 0.0298 µg/mL)	0.093 (≈ 0.0602 µg/mL)	0.37 (≈ 0.239 µg/mL)	0.093 (≈ 0.0602 µg/mL)	0.76 (≈ 0.492 µg/mL)	0.18 (≈ 0.116 µg/mL)	1.51 (≈ 0.977 µg/mL)	0.011 (≈ 0.00712 µg/mL)	0.18 (≈ 0.116 µg/mL)	<=4	<=4	–
COc1ccc(Cn2c(-c3ccc(O)cc3)nn(CN3CCN(c4cc5c(cc4F)c(=O)c(C(=O)O)cn5C4CC4)CC3)c2=S)cc1	1.49 (≈ 0.979 µg/mL)	0.091 (≈ 0.0598 µg/mL)	<=4	0.18 (≈ 0.118 µg/mL)	0.091 (≈ 0.0598 µg/mL)	0.75 (≈ 0.493 µg/mL)	0.75 (≈ 0.493 µg/mL)	2.97 (≈ 1.95 µg/mL)	0.091 (≈ 0.0598 µg/mL)	5.95 (≈ 3.91 µg/mL)	0.046 (≈ 0.0302 µg/mL)	0.36 (≈ 0.236 µg/mL)	<=4	<=4	–
CN[C@H](CC(C)C)C(=O)N[C@H]1C(=O)N[C@@H](CC(N)=O)C(=O)N[C@H]2C(=O)N[C@H]3C(=O)N[C@H](C(=O)N[C@H](C(=O)O)c4cc(O)cc(O)c4-c4cc3ccc4O)[C@H](O)c3ccc(c(Cl)c3)Oc3cc2cc(c3O[C@@H]2O[C@H](CO)[C@@H](O)[C@H](O)[C@H]2O[C@H]2C[C@](C)(N)[C@H](O)[C@H](C)O2)Oc2ccc(cc2Cl)[C@H]1O [VANCOMYCIN]	–	–	–	–	–	–	0.68 (≈ 0.986 µg/mL)	–	–	–	–	–	–	–	–
